In ChEMBL document CHEMBL5223087, “First-in-Class Cyclic Temporin L Analogue: Design, Synthesis, and Antimicrobial Assessment” (J Med Chem, 2021):
Converted amounts (≈) assume the structure as drawn. Bridge positions count the residues as written; N and C are the ends. Square brackets hold non-standard residues; d marks the D form. Triazole bridges read from a SMILES are 1,4-linked. Peptide text beside a SMILES is read from it. dLys(N3) = [N-]=[N+]=NCCCC[C@@H](N)C(=O)O; Lys(N3) = [N-]=[N+]=NCCCC[C@H](N)C(=O)O; Pra = C#CC[C@H](N)C(=O)O

Assays:
Type in all cases: functional
Conditions in all cases: time 16-18 hrs
Staphylococcus aureus = experiment: Antimicrobial activity against Staphylococcus aureus ATCC 25923 assessed as reduction in bacterial growth incubated for 16 to 18 hrs by microdilution susceptibility test
Outline: (§1)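 Broth microdilution in Mueller–Hinton broth. Mid-log bacteria at 1 × 10⁶ CFU/mL final, peptide twofold serial dilutions 100 to 0.78 μM final. Incubated 16–18 h at 37 °C. MIC taken as the lowest concentration giving total (100%) growth inhibition.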

[1] = system: Staphylococcus epidermidis; experiment: Antimicrobial activity against Staphylococcus epidermidis ATCC 12228 assessed as reduction in bacterial growth incubated for 16 to 18 hrs by microdilution susceptibility test; outline: as §1
Priestia megaterium = experiment: Antimicrobial activity against Bacillus megaterium Bm11 assessed as reduction in bacterial growth incubated for 16 to 18 hrs by microdilution susceptibility test; outline: as §1
Escherichia coli = experiment: Antimicrobial activity against Escherichia coli ATCC 25922 assessed as reduction in bacterial growth incubated for 16 to 18 hrs by microdilution susceptibility test; outline: as §1
Pseudomonas aeruginosa = experiment: Antimicrobial activity against Pseudomonas aeruginosa ATCC 27853 assessed as reduction in bacterial growth incubated for 16 to 18 hrs by microdilution susceptibility test; outline: as §1
Acinetobacter baumannii = experiment: Antimicrobial activity against Acinetobacter baumannii ATCC 19606 assessed as reduction in bacterial growth incubated for 16 to 18 hrs by microdilution susceptibility test; outline: as §1

Row | Compound | MIC (Staphylococcus aureus) | MIC [1] | MIC (Priestia megaterium) | MIC (Escherichia coli) | MIC (Pseudomonas aeruginosa) | MIC (Acinetobacter baumannii)
1 | CC[C@H](C)[C@@H]1NC(=O)[C@H](CCCNC(=N)N)NC(=O)CNC(=O)[C@H](NC(=O)[C@H](Cc2ccccc2)NC(=O)[C@H](CCCCN)NC(=O)[C@H](CO)NC(=O)[C@H](Cc2ccccc2)NC(=O)[C@H](Cc2c[nH]c3ccccc23)NC(=O)[C@@H]2CCCN2C(=O)[C@@H](NC(=O)[C@@H](N)Cc2ccccc2)C(C)C)CCCCNC(=O)CC[C@@H](C(N)=O)NC1=O | > 100 µM | > 100 µM | – | > 100 µM | > 100 µM | > 100 µM
2 | CC[C@H](C)[C@H](NC(=O)[C@H](CCCNC(=N)N)NC(=O)CNC(=O)[C@@H](CC(C)C)NC(=O)[C@@H]1CCC(=O)NCCCC[C@H](NC(=O)[C@@H]2CCCN2C(=O)[C@@H](NC(=O)[C@@H](N)Cc2ccccc2)C(C)C)C(=O)N[C@@H](Cc2ccccc2)C(=O)N[C@@H](CO)C(=O)N[C@@H](CCCCN)C(=O)N1)C(=O)N[C@@H](CC(C)C)C(N)=O (H-FVPKFSKE[dL]GRIL-NH2; lactam 4-8) | > 100 µM | > 100 µM | > 100 µM | > 100 µM | > 100 µM | > 100 µM
3 | CC[C@H](C)[C@@H]1NC(=O)[C@H](CCCNC(=N)N)NC(=O)CNC(=O)[C@@H](CC(C)C)NC(=O)[C@H](Cc2ccccc2)NC(=O)[C@H](CCCCN)NC(=O)[C@@H](NC(=O)[C@H](Cc2ccccc2)NC(=O)[C@H](Cc2c[nH]c3ccccc23)NC(=O)[C@@H]2CCCN2C(=O)[C@@H](NC(=O)[C@@H](N)Cc2ccccc2)C(C)C)CCCCNC(=O)CC[C@@H](C(N)=O)NC1=O (H-FVPWFKKF[dL]GRIE-NH2; lactam 6-13) | > 100 µM | > 100 µM | – | > 100 µM | > 100 µM | > 100 µM
4 | CC(C)C[C@H](NC(=O)[C@@H]1CCCCn2cc(nn2)C[C@H](NC(=O)[C@H](CCCCN)NC(=O)[C@H](CO)NC(=O)[C@H](Cc2ccccc2)NC(=O)[C@H](Cc2c[nH]c3ccccc23)NC(=O)[C@@H]2CCCN2C(=O)[C@@H](NC(=O)[C@@H](N)Cc2ccccc2)C(C)C)C(=O)N[C@H](CC(C)C)C(=O)NCC(=O)N[C@@H](CCCNC(=N)N)C(=O)N1)C(N)=O (H-FVPWFSK[Pra][dL]GR[Lys(N3)]L-NH2; triazole 8-12) | > 100 µM | > 100 µM | – | – | > 100 µM | –
5 | CC[C@H](C)[C@@H]1NC(=O)[C@H](CCCNC(=N)N)NC(=O)CNC(=O)[C@@H](CC(C)C)NC(=O)[C@H](Cc2ccccc2)NC(=O)[C@H](CCCCN)NC(=O)[C@@H](NC(=O)[C@H](Cc2ccccc2)NC(=O)[C@H](Cc2c[nH]c3ccccc23)NC(=O)[C@@H]2CCCN2C(=O)[C@@H](NC(=O)[C@@H](N)Cc2ccccc2)C(C)C)Cc2cn(nn2)CCCC[C@@H](C(N)=O)NC1=O (H-FVPWF[Pra]KF[dL]GRI[Lys(N3)]-NH2; triazole 6-13) | > 100 µM | > 100 µM | – | > 100 µM | > 100 µM | > 100 µM
6 | CC(C)C[C@H](NC(=O)[C@@H]1CCC(=O)NCCCC[C@H](NC(=O)[C@H](Cc2c[nH]c3ccccc23)NC(=O)[C@@H]2CCCN2C(=O)[C@@H](NC(=O)[C@@H](N)Cc2ccccc2)C(C)C)C(=O)N[C@@H](CO)C(=O)N[C@@H](CCCCN)C(=O)N[C@@H](Cc2ccccc2)C(=O)N[C@H](CC(C)C)C(=O)NCC(=O)N[C@@H](CCCNC(=N)N)C(=O)N1)C(N)=O (H-FVPWKSKF[dL]GREL-NH2; lactam 5-12) | > 100 µM | > 100 µM | 100 µM (≈ 159 µg/mL) | > 100 µM | > 100 µM | > 100 µM
7 | CC[C@H](C)[C@H](NC(=O)[C@H](CCCNC(=N)N)NC(=O)CNC(=O)[C@@H](CC(C)C)NC(=O)[C@@H]1CCCCn2cc(nn2)C[C@H](NC(=O)[C@@H]2CCCN2C(=O)[C@@H](NC(=O)[C@@H](N)Cc2ccccc2)C(C)C)C(=O)N[C@@H](Cc2ccccc2)C(=O)N[C@@H](CO)C(=O)N[C@@H](CCCCN)C(=O)N1)C(=O)N[C@@H](CC(C)C)C(N)=O (H-FVP[Pra]FSK[Lys(N3)][dL]GRIL-NH2; triazole 4-8) | > 100 µM | > 100 µM | – | > 100 µM | > 100 µM | > 100 µM

Next, values leading:

Row | MIC (Staphylococcus aureus) | MIC [1] | MIC (Priestia megaterium) | MIC (Escherichia coli) | MIC (Pseudomonas aeruginosa) | MIC (Acinetobacter baumannii) | Compound
8 | > 100 µM | > 100 µM | 100 µM (≈ 172 µg/mL) | > 100 µM | > 100 µM | > 100 µM | CCC(C)[C@H](NC(=O)[C@H](CCCNC(=N)N)NC(=O)[C@]1(C)CCC/C=C/CCC[C@](C)(NC(=O)[C@H](Cc2ccccc2)NC(=O)[C@H](Cc2c[nH]c3ccccc23)NC(=O)[C@@H]2CCCN2C(=O)[C@@H](NC(=O)[C@@H](N)Cc2ccccc2)C(C)C)C(=O)N[C@@H](CCCCN)C(=O)N[C@@H](Cc2ccccc2)C(=O)N[C@H](CC(C)C)C(=O)N1)C(=O)N[C@@H](CC(C)C)C(N)=O (some centres undefined)
9 | 100 µM (≈ 167 µg/mL) | – | – | – | > 100 µM | – | CC[C@H](C)[C@H](NC(=O)[C@H](CCCNC(=N)N)NC(=O)[C@@H]1CSSC[C@H](NC(=O)[C@H](Cc2ccccc2)NC(=O)[C@H](Cc2c[nH]c3ccccc23)NC(=O)[C@@H]2CCCN2C(=O)[C@@H](NC(=O)[C@@H](N)Cc2ccccc2)C(C)C)C(=O)N[C@@H](CCCCN)C(=O)N[C@@H](Cc2ccccc2)C(=O)N[C@H](CC(C)C)C(=O)N1)C(=O)N[C@@H](CC(C)C)C(N)=O (H-FVPWFCKF[dL]CRIL-NH2; disulfide 6-10)
10 | > 100 µM | > 100 µM | – | > 100 µM | > 100 µM | > 100 µM | CC(C)C[C@H](NC(=O)[C@@H]1CCC(=O)NCCCC[C@H](NC(=O)[C@H](CCCCN)NC(=O)[C@H](CO)NC(=O)[C@H](Cc2ccccc2)NC(=O)[C@H](Cc2c[nH]c3ccccc23)NC(=O)[C@@H]2CCCN2C(=O)[C@@H](NC(=O)[C@@H](N)Cc2ccccc2)C(C)C)C(=O)N[C@H](CC(C)C)C(=O)NCC(=O)N[C@@H](CCCNC(=N)N)C(=O)N1)C(N)=O (H-FVPWFSKK[dL]GREL-NH2; lactam 8-12)
11 | > 100 µM | > 100 µM | 100 µM (≈ 159 µg/mL) | > 100 µM | > 100 µM | > 100 µM | CC[C@H](C)[C@H](NC(=O)[C@H](CCCNC(=N)N)NC(=O)CNC(=O)[C@H]1CCC(=O)NCCCC[C@H](NC(=O)[C@H](Cc2c[nH]c3ccccc23)NC(=O)[C@@H]2CCCN2C(=O)[C@@H](NC(=O)[C@@H](N)Cc2ccccc2)C(C)C)C(=O)N[C@@H](CO)C(=O)N[C@@H](CCCCN)C(=O)N[C@@H](Cc2ccccc2)C(=O)N1)C(=O)N[C@@H](CC(C)C)C(N)=O (H-FVPWKSKF[dE]GRIL-NH2; lactam 5-9)
12 | > 100 µM | > 100 µM | – | 100 µM (≈ 160 µg/mL) | > 100 µM | 100 µM (≈ 160 µg/mL) | CC[C@H](C)[C@H](NC(=O)[C@H](CCCNC(=N)N)NC(=O)CNC(=O)[C@H]1CCCCn2cc(nn2)C[C@H](NC(=O)[C@H](Cc2c[nH]c3ccccc23)NC(=O)[C@@H]2CCCN2C(=O)[C@@H](NC(=O)[C@@H](N)Cc2ccccc2)C(C)C)C(=O)N[C@@H](CO)C(=O)N[C@@H](CCCCN)C(=O)N[C@@H](Cc2ccccc2)C(=O)N1)C(=O)N[C@@H](CC(C)C)C(N)=O (H-FVPW[Pra]SKF[dLys(N3)]GRIL-NH2; triazole 5-9)
